Measured values reported in ChEMBL document CHEMBL4706553, “Discovery of potent small molecule PROTACs targeting mutant EGFR” (Eur J Med Chem, 2020).
Active and inactive are the calls of the source.

How the values were obtained:
HCC827 [1] = test: Antiproliferative activity against human HCC827 cells expressing EGFR del19 mutant assessed as cell growth inhibition measured after 72 hrs by MTT assay; format: functional, cell-based; conditions: HCC827, 72 h
Summary of the method: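 HCC827 cells were kept in RPMI-1640 with 10% heat-inactivated FBS, 1% sodium pyruvate, 1% glutamine and 1% penicillin-streptomycin at 37 °C and 5% CO₂, seeded at 3000–8000/well and rested 24 h. Compounds were applied as a concentration series for 72 h. MTT (5 mg/mL stock in PBS) was given for 4 h, then medium was removed and DMSO added. IC50 came from nonlinear regression (log inhibitor vs response).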

[2] = test system: von Hippel-Lindau disease tumor suppressor/Epidermal growth factor receptor (Homo sapiens), P00533+P40337 [UNDEFINED MUTATION]; test: Protac activity at VHL/EGFR del19 mutant in human HCC827 cells assessed as maximal induction of EGFR degradation at 33 nM measured after 48 hrs by Western blot analysis; format: cell-based
Summary of the method: (§1)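 HCC827 cells seeded at 0.5–1 × 10⁶ per well, then treated at the stated concentrations for 48 h. EGFR by Western blot; n = 3. DC₅₀ (concentration giving 50% EGFR loss) by nonlinear regression, log(inhibitor) vs response.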

A-431 = test: Antiproliferative activity against human A431 cells expressing wild type EGFR assessed as cell growth inhibition measured after 72 hrs by MTT assay; format: functional, cell-based; conditions: A-431, 72 h
Summary of the method: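 Cells were seeded at 3000–8000/well and allowed 24 h, then exposed to serial compound concentrations for 72 h. MTT (5 mg/mL stock in PBS) was added for 4 h, supernatant removed and DMSO added. IC50, defined as 50% growth inhibition, was derived by nonlinear regression (log inhibitor vs response).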

[3] = test system: von Hippel-Lindau disease tumor suppressor/Epidermal growth factor receptor (Homo sapiens), P00533+P40337 [UNDEFINED MUTATION]; test: Protac activity at VHL/EGFR del19 mutant in human HCC827 cells assessed as induction of EGFR degradation at 0.033 uM pretreated with EGFR inhibitor, F for 2 hrs followed by incubation with compound for 24 hrs by Western blot analysis; format: cell-based
[4] = test system: von Hippel-Lindau disease tumor suppressor/Epidermal growth factor receptor (Homo sapiens), P00533+P40337 [L858R,T790M]; test: Protac activity at VHL/EGFR L858R/T790M mutant in human H1975 cells assessed as induction of degradation of EGFR at 100 to 333 nM precultured in medium without FBS followed by incubation with compound for 16 hrs by Western blot analysis; format: cell-based; conditions: NCI-H1975, dose 100-333 nM
Summary of the method: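 HCC827 or H1975 cells precultured 8 h in medium with or without FBS, then treated at the stated concentrations for 16 h. EGFR protein by Western blot; n = 3.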

[5] = target: von Hippel-Lindau disease tumor suppressor/Epidermal growth factor receptor (Homo sapiens, UniProt P00533+P40337); test: Protac activity at VHL/EGFR del19 mutant in human HCC827 cells assessed as induction of EGFR degradation measured after 48 hrs by Western blot analysis; format: cell-based; summary of the method: as §1
[6] = test system: von Hippel-Lindau disease tumor suppressor/Epidermal growth factor receptor (Homo sapiens), P00533+P40337 [UNDEFINED MUTATION]; test: Protac activity at VHL/EGFR del19 mutant in human HCC827 cells assessed as induction of EGFR degradation at 0.033 uM pretreated with VHL ligand, VHL-L for 2 hrs followed by incubation with compound for 24 hrs by Western blot analysis; format: cell-based
NCI-H1975 [7] = test: Effect on Akt protein expression in human H1975 cells at 0.1 to 1 uM incubated for 48 hrs by Western blot analysis; format: functional, cell-based; conditions: dose 0.1-1 µM
NCI-H1975 [8] = test: Induction of cell cycle arrest in human NCI-H1975 cells assessed as accumulation at G1 phase measured at 333 to 1000 nM measured after 48 hrs by propidium iodide staining based flow cytometry analysis; format: functional; conditions: dose 333-1000 nM
Summary of the method: (§2)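 Cell cycle: cells were seeded at 0.5–1 × 10⁶ per well for 24 h, then treated 48 h. They were collected and washed twice in PBS, stained with PI/RNase at 37 °C for 15 min, and analysed by flow cytometry. n = 2.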

[9] = test system: von Hippel-Lindau disease tumor suppressor/Epidermal growth factor receptor (Homo sapiens), P00533+P40337 [UNDEFINED MUTATION]; test: Protac activity at VHL/EGFR del19 mutant in human HCC827 cells assessed as induction of EGFR degradation by measuring reduction in Akt phosphorylation at 3 nM incubated for 48 hrs by Western blot analysis; format: cell-based
Summary of the method: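 HCC827 or H1975 cells treated at the stated concentrations for 48 h. Lysates probed by Western blot for EGFR, P-EGFR, Akt and P-Akt (each 1:1000); n = 2.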

HCC827 [10] = test: Induction of apoptosis in human HCC827 cells assessed as apoptotic cells at 10 nM measured after 48 hrs by AnnexinV-FITC/propidium iodide staining based flow cytometry analysis relative to control; format: functional
Summary of the method: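 To measure apoptosis, cells were seeded at 0.5–1 × 10⁶ per well, grown 24 h, then treated for 48 h. Collected cells were stained with an Annexin V-FITC apoptosis detection kit following its instructions, and apoptosis rate was read by flow cytometry. n = 2.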

[11] = test system: von Hippel-Lindau disease tumor suppressor/Epidermal growth factor receptor (Homo sapiens), P00533+P40337 [L858R,T790M]; test: Protac activity at VHL/EGFR L858R/T790M mutant in human H1975 cells assessed as induction of degradation of EGFR at 0.33 to 1 uM incubated for 24 hrs by Western blot analysis; format: cell-based; conditions: NCI-H1975, dose 0.33-1 µM
Summary of the method: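 H1975 cells, after 24 h seeding, treated at the stated concentrations for 24 h. EGFR by Western blot with β-actin loading control.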

[12] = test system: von Hippel-Lindau disease tumor suppressor/Epidermal growth factor receptor (Homo sapiens), P00533+P40337 [L858R,T790M]; test: Protac activity at VHL/EGFR L858R/T790M mutant in human H1975 cells assessed as induction of degradation of EGFR at 333 nM incubated for 48 hrs measured after compound wash-out for 48 hrs by Western blot analysis; format: cell-based; conditions: NCI-H1975
Summary of the method: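 H1975 cells (RPMI-1640, 10% heat-inactivated FBS) exposed to 333 nM for 48 h. Medium then replaced with compound-free medium, and lysates collected at the stated times. EGFR read by Western blot; n = 2.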

HCC827 [13] = test: Induction of cell cycle arrest in human HCC827 cells assessed as accumulation at G1 phase at 10 to 100 nM measured after 48 hrs by propidium iodide staining based flow cytometry analysis; format: functional; conditions: dose 10-100 nM; summary of the method: as §2
[14] = test system: von Hippel-Lindau disease tumor suppressor/Epidermal growth factor receptor (Homo sapiens), P00533+P40337 [UNDEFINED MUTATION]; test: Protac activity at VHL/EGFR del19 mutant in human HCC827 cells assessed as induction of EGFR degradation at 1 to 33 nM incubated for 24 hrs by Western blot analysis; format: cell-based; conditions: dose 1-33 nM
Summary of the method: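 HCC827 cells seeded at 0.5–1 × 10⁶ per well, grown 24 h, then treated at the stated concentrations for 24 h. EGFR^del19 level by Western blot with anti-EGFR antibody and β-actin loading control.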

[15] = test system: von Hippel-Lindau disease tumor suppressor/Epidermal growth factor receptor (Homo sapiens), P00533+P40337 [L858R,T790M]; test: Protac activity at VHL/EGFR L858R/T790M mutant in human H1975 cells assessed as induction of degradation of EGFR at 1 uM pretreated with autophagy inhibitor, chloroquine for 2 hrs followed by incubation with compound for 24 hrs by Western blot analysis; format: cell-based; conditions: NCI-H1975
Summary of the method: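 H1975 cells pretreated with chloroquine for 2 h, then exposed to compound for 24 h. EGFR level by Western blot; n = 3.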

[16] = test system: von Hippel-Lindau disease tumor suppressor/Epidermal growth factor receptor (Homo sapiens), P00533+P40337 [L858R,T790M]; test: Protac activity at VHL/EGFR L858R/T790M mutant in human H1975 cells assessed as induction of degradation of EGFR at 0.1 uM pretreated with mTOR inhibitor, rapamycin for 8 hrs followed by incubation with compound for 16 hrs by Western blot analysis; format: cell-based; conditions: NCI-H1975
Summary of the method: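 H1975 cells given rapamycin at the stated concentrations for 8 h, then compound for 16 h. EGFR by Western blot; n = 3.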

Q: With `Cc1ncsc1-c1ccc(CNC(=O)[C@@H]2C[C@@H](O)CN2C(=O)[C@@H](NC(=O)CCCCCCN2CCN(c3ccc(Nc4ncc5nc(Nc6ccccc6)n(C6CCCC6)c5n4)cc3)CC2)C(C)(C)C)cc1` as the molecule, how does the IC50 (HCC827 [1]) read?
A: 0.83 nM

Q: And the Emax [2]?
A: 80.4%

Q: What about the IC50 (A-431) of the same molecule?
A: 245 nM

Q: What about the Activity [3] of the same molecule?
A: inactive

Q: And the Activity [4]?
A: Active

Q: And the DC50 [5]?
A: 0.51 nM

Q: What about the Activity [6] of the same molecule?
A: Active

Q: What about the Activity (NCI-H1975 [7]) of the same molecule?
A: inactive

Q: And the Activity (NCI-H1975 [8])?
A: Active

Q: What about the Activity [9] of the same molecule?
A: Active

Q: What about the Activity (HCC827 [10]) of the same molecule?
A: 31.07%

Q: What about the Activity [11] of the same molecule?
A: Active

Q: What about the Activity [12] of the same molecule?
A: Active

Q: What about the Activity (HCC827 [13]) of the same molecule?
A: Active

Q: And the Activity [14]?
A: Active

Q: What about the Activity [15] of the same molecule?
A: inactive

Q: And the Activity [16]?
A: Active
